An excerpt weighted towards active compounds, which were near 2% of everything screened.
PAD4 inh: human PAD4 inhibitors, primary screen, biochemical, fluorescence polarization, 1536-well format. Protein-arginine deiminase type-4 (Homo sapiens), Q9UM07. recombinant PAD4, RCA probe fluorescence polarization. inhibition, % at 6.36 µM. 330,000 compounds, 0.41% hits. AID 485272, 2010;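 active = percent inhibition above a cutoff equal to the mean of all tested compounds plus 3 SD, cut at about 15% in these data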
Target sequence (Q9UM07 whole entry, looked up): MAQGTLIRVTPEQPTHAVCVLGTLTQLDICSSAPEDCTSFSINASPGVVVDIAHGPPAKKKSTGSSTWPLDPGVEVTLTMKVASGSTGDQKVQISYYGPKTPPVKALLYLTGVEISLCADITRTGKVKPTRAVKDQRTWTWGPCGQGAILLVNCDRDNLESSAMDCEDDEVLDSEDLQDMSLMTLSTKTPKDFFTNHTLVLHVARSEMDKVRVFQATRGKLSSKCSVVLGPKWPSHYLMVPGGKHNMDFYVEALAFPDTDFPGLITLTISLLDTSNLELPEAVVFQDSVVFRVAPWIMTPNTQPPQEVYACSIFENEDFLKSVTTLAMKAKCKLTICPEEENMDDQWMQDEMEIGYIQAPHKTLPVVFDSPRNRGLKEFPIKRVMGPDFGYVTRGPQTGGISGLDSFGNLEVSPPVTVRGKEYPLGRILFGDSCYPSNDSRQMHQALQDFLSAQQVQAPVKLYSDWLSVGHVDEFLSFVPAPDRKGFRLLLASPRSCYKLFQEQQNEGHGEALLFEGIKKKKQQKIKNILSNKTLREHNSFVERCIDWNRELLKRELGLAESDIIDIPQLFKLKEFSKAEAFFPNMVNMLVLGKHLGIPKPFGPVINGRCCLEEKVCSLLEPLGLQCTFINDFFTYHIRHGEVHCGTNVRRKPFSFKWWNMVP
mABHD4 FP: ABHD4 inhibitors, primary screen, biochemical, fluorescence polarization, mouse | purified mABHD4, FP-Rh probe fluorescence polarization | inhibition, % at 8.92 µM | (Lyso)-N-acylphosphatidylethanolamine lipase (Mus musculus), Q8VD66 | 370,000 compounds, 0.54% hits;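 active = inhibition exceeding the mean over every tested compound plus 3 SD, cut at about 30% in these data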
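Doses – 8.92 µM, single dose · Material – wild-type mouse ABHD4 protein · Replication – single well per compound (singlicate) · Measure – percent inhibition of probe binding, normalized to plate controls · Schedule – 45 min compound pre-incubation plus 60 min probe step, 25 °C · Detection – fluorescence polarization with parallel and perpendicular emission, 525/598 nm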
HTRA1 inh: HTRA1 serine protease inhibitors, primary screen, biochemical, fluorescence polarization, HTS. Q92743. recombinant HTRA1, FP-rhodamine activity-based probe. inhibition, % at 5.96 µM. 340,000 compounds, 0.5% hits; in the data active = inhibition above about 36%
TCR CD3 inh: inhibitors of human TCR-CD3 interaction, primary screen, biochemical, fluorescence, TAMRA-labeled TCR probe; inhibition, % at 9.4 µM; 360,000 compounds, 0.37% hits; AID 651800, 2012; T-cell receptor (TCR); in the data active = inhibition above about 19%;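 also: recombinant mutant TCR 2C K166C tagged with TAMRA read by polarization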
TDP2 absorb: human TDP2 enzyme inhibitors, primary screen, biochemical, epi absorbance, recombinant enzyme; 370,000 compounds, 0.34% hits; T5PNP hydrolysis, p-nitrophenol absorbance 415 nm; Tyrosyl-DNA phosphodiesterase 2 (Homo sapiens), O95551; AID 720702, 2013; inhibition, % at 12.8 µM;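 active = inhibition above the mean of all tested compounds plus 3 SD, set per campaign, cut at about 25% in these data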
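System – recombinant human TDP2 · Quantity – TDP2 enzyme at 120 nM final · Doses – single concentration, 12.8 µM nominal, with 1% DMSO · Incubation – 2 h at 37 °C · Measured by – epi absorbance of p-nitrophenol freed from T5PNP by hydrolysis · Read-out – % inhibition relative to enzyme-containing and enzyme-free wells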
SIAE primary: human SIAE inhibitors, primary screen, biochemical, fluorescence polarization, FP-Rh probe, 1536-well HTS; SIAE FP-Rh probe binding; inhibition, % at 9.66 µM; 370,000 compounds, 0.69% hits; AID 1053197, 2014;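 active = inhibition above a cutoff: mean of compounds within the control limits plus 3 SD of those, cut at about 17% in these data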
SIAE confirm: human SIAE inhibitors, retest, confirmation, biochemical, fluorescence polarization, FP-Rh probe, triplicate; inhibition, % at 9.66 µM; SIAE FP-Rh activity-based probe; shares compounds with SIAE primary; AID 1117263, 2014; 2,300 compounds, 13% hits;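 active = mean inhibition of the replicates above the hit cutoff set in the primary screen, cut at about 17% in these data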;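 also: inhibitors lower polarization as more probe stays unbound to SIAE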
A number is an active result; n = inactive; x = not tested or not shown.

SMILES	PAD4 inh	mABHD4 FP	HTRA1 inh	TCR CD3 inh	TDP2 absorb	SIAE primary	SIAE confirm
COc1cccc(CNc2ccccn2)c1O	n	n	n	n	n	n	x
O=C(NNc1c2ccccc2nc2ccccc12)c1cccc(O)c1	n	n	n	n	n	18	n
O=C1/C(=C\c2ccco2)SC(=S)N1c1ccccc1	n	n	n	n	n	25	n
COc1cc(S(=O)(=O)NCCCN2CCOCC2)ccc1-n1cnnn1	n	n	n	n	n	17	n
Oc1c(CN2CCOCC2)cc(CN2CCOCC2)c(O)c1O	x	n	n	n	n	n	x
CN(C)C1=NC[C@H](Cc2ccccc2)N1CCc1cccc(F)c1	n	n	n	n	n	n	x
COC(=O)c1ccccc1Nc1ccccc1	n	n	n	n	n	n	x
Cc1ccc(-n2c(Cc3cccs3)nnc2SCC(=O)Nc2cccc3ccccc23)cc1	x	n	x	x	n	n	x
COc1ccc2[nH]c3c(N4CCC(O)(c5cccc(C(F)(F)F)c5)CC4)ncnc3c2c1	n	n	n	n	n	18	n
Nc1ccn([C@@H]2O[C@H](C(=O)N[C@H](Cc3ccccc3)C(=O)N3CCC(F)(F)CC3)[C@@H](O)[C@H]2O)c(=O)n1	x	n	x	n	n	45	53
CCCCCCCCCCOC(=O)Cn1c(COc2ccccc2C)[n+](C)c2ccccc21	n	x	n	x	x	x	x
COc1ccc(NC(=O)Nc2cccs2)cn1	x	n	n	n	n	18	n
c1csc(C2=Nn3c(nnc3-c3ccncc3)SC2)c1	n	n	n	n	n	19	n
CCCn1cnnc1CNC(=O)[C@@H](Cc1ccccc1)NC(=O)[C@H]1O[C@@H](n2ccc(=O)[nH]c2=O)[C@H](O)[C@@H]1O	x	n	x	n	n	30	35
FC(F)(F)c1ccc2c(c1)NCC1CCCN21 (centres undefined)	n	n	n	n	n	18	n
C/C(=N\Nc1cc(-c2ccccc2)nc(-c2ccccc2)n1)c1ccc(O)c(C)c1	n	n	n	n	n	19	n
CC1=NN(c2ccccc2)C(=O)/C1=C/N(C)C	n	n	n	n	n	n	x
COc1ccc(C2CCC3(CCC(=O)N3CCO)CC2)cc1 (centres undefined)	x	n	x	x	n	n	x
O=C(Nc1nc2ncccn2c1-c1ccc(F)cc1)C1CC1	x	n	x	x	n	n	x
C=CCc1cccc(C=NNC(=O)c2ccco2)c1O	x	n	x	x	n	n	x
Cc1nc2ccc(S(=O)(=O)NCC(=O)N(C)Cc3ccccc3Cl)cc2s1	x	n	x	x	n	n	x
CCOC(=O)CCN	n	n	n	n	n	n	x
FC(F)(F)C(F)(F)c1nnc2ccc(-n3ccnc3)nn12	n	n	n	n	n	17	n
COc1cc(NC(=O)[C@@H](Cc2ccccc2)NC(=O)[C@H]2O[C@@H](n3ccc(N)nc3=O)[C@H](O)[C@@H]2O)cc(OC)c1OC	x	n	x	n	n	45	46
COc1cc(NC(=O)c2ccccc2F)c(OC)cc1NC(=O)CN1CCOCC1	n	n	n	n	n	17	n
SMILES	PAD4 inh	mABHD4 FP	HTRA1 inh	TCR CD3 inh	TDP2 absorb	SIAE primary	SIAE confirm
CCOC(=O)C1(C)C=C(Nc2ccc(OC)cc2)C(=O)N1c1ccc(OC)cc1 (centres undefined)	n	n	n	n	n	n	x
O=C(Nc1nnc(C(F)(F)F)s1)c1c(F)cccc1F	n	n	n	n	n	32	n
COc1ccccc1CNC(=O)NCCCN1CCN(c2ccc(F)cc2)CC1	x	n	x	x	n	n	x
CCSc1nc2sc3c(c2c(=O)[nH]1)CC(C)(CC)OC3 (centres undefined)	n	n	n	n	n	n	x
O=C1CC(/C=C/c2ccccn2)=Nc2ccccc2N1	n	n	n	n	n	n	x
NCc1ccccc1	n	n	n	n	n	n	x
Cc1ccc(C(=O)NN2C(=O)/C(=C/c3cccn3C)SC2=S)cc1	n	n	n	n	n	n	x
Cc1nc(S/C(=C\c2ccc(OCc3ccccc3Cl)cc2)C(=O)O)n[nH]1	n	n	n	n	n	n	x
COC(=O)C[C@H]1CC[C@H](NC(=O)Nc2ccccc2OC)[C@@H](CO)O1	x	n	x	n	n	n	x
COc1ccccc1CCn1cnc(-c2ccccc2OC)c1C(C)C	x	n	x	n	n	n	x
COc1ccc(CCC(C)NCC(C)c2ccccc2)cc1 (centres undefined)	n	n	n	n	n	n	x
COc1ccc(CN(C)C(=O)[C@@H](Cc2ccccc2)NC(=O)[C@H]2O[C@@H](n3ccc(N)nc3=O)[C@H](O)[C@@H]2O)cc1OC	x	n	x	n	n	48	53
Nc1nonc1-n1nnc(C(=O)N/N=C/c2ccc(Br)cc2)c1CSC1=NCCS1	n	n	n	n	n	n	x
O=C(NCc1ccco1)c1cc2ccccc2o1	n	n	n	n	n	n	x
Cn1c(SCc2ccccc2)nnc1-c1cnccn1	n	n	n	n	n	20	n
COc1cc(NC(=O)CN2c3cccc4cccc(c34)S2(=O)=O)cc(OC)c1OC	n	n	n	n	n	29	n
COC(=O)[C@]12C[C@H](CC(=O)NCC34CC5CC(CC(C5)C3)C4)C(=O)N(Cc3ccco3)C1=C[C@H](C(C)(C)C)O[C@@H]2C	x	n	x	x	n	n	x
CCNC(=S)NN=C1c2ccccc2-c2ccccc21	n	n	n	n	n	24	n
Cc1ccc(CNC(=O)[C@@H](Cc2ccccc2)NC(=O)[C@H]2O[C@@H](n3ccc(N)nc3=O)[C@H](O)[C@@H]2O)o1	x	n	x	n	n	18	n
Nc1sccc1C(=O)NCCN1CCOCC1	x	n	x	n	n	19	n
O=C(Cc1cccs1)NCCN1CCOCC1	n	n	n	n	n	22	n
O=P(c1ccccc1)(c1ccccc1)C(O)c1ccncc1 (centres undefined)	n	n	n	n	n	24	n
Cc1ccc2[nH]c3c(N4CCc5ccccc5C4)ncnc3c2c1	n	n	n	n	n	23	n

High-throughput results: PubChem, The Scripps Research Institute Molecular Screening Center
